Only some compounds are listed: those with a hit (about 3.5% of all), similar ones and a draw of the others.
MrgX1 agonist – agonists of human MrgX1 receptor; Q96LB2; MrgX1-HEK293 cells, Fluo-4 calcium fluorescence, agonist mode; hits give high values; B-score at 10 µM; actives 0.44% (n = 310,000); AID 588627;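 active = calcium response B-score plate-corrected fluorescence ratio at least 3 library SD, with starting fluorescence B-score inside 5 SD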
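Material: HEK293 cells stably expressing human MrgX1 receptor | Quantity: 15,000 cells per well | Times: Cells plated overnight, dye loaded 0.5 h 37 °C, 0.5 h room temperature | Measured by: Kinetic Fluo-4 NW fluorescence of intracellular calcium | Control set: Positive and negative controls per plate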
RGS4 act – potentiators or activators of RGS4 | HEK293 M3R/inducible RGS4, carbachol calcium flux Fluo4; hits give low values | B-score at 10 µM | actives 0.92% (n = 310,000) | AID 463111;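 active = B-score of the integrated calcium signal more than 4 SD below the library mean, with starting fluorescence not abnormally high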;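 also: negative B-score means reduced calcium response which marks RGS4 activation or potentiation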
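Assay system: Inducible-RGS4 HEK293 cells carrying M3 receptor | Schedule: Compound preincubation 20 min at room temperature before agonist | Signal: Kinetic calcium fluorescence imaging with Fluo4-AM dye, 2 µM | Read-out basis: B score from integrated fluorescence ratio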
RGS4 block – inhibitors of human RGS4; B-score at 10 µM; actives 0.45% (n = 310,000); HEK293 M3R/RGS4 inducible, Fluo-4 calcium flux; hits give high values; triggered by carbachol at its EC20; P49798; AID 463165;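 active = B-score, a plate-corrected calcium signal, over three deviations above library mean, with baseline fluorescence within five deviations of library mean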;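 also: RGS4 expression induced by doxycycline in cells with stable M3 receptor; B-score is computed from the integrated fluorescence ratio over baseline after carbachol; higher B-score means a larger calcium signal and so more RGS4 inhibition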
Target sequence (P49798 whole entry, looked up): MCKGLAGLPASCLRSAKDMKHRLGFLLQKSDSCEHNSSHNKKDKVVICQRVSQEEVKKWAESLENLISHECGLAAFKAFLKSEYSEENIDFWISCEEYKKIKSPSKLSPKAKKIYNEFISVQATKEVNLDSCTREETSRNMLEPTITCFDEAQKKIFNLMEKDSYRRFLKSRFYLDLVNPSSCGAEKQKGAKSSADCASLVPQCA
MrgX1 antag – antagonists of human MrgX1 receptor; Q96LB2; MRGX1-HEK293 calcium flux, Fluo-4, BAM8-22 antagonism; hits give low values; B-score at 10 µM; actives 1.3% (n = 310,000); AID 588676;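 active = calcium-response B-score plate-corrected more than 3 library SD below zero, starting fluorescence within 5 deviations, no agonist response on first addition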;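 also: peak minus trough fluorescence over baseline after final BAM8-22 challenge near maximal dose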
MrgX1 allo act – human MrgX1 positive allosteric modulation, primary screen; MrgX1-HEK293, Fluo-4 calcium flux, FDSS; hits give high values; Q96LB2; AID 588675; B-score at 10 µM; actives 0.63% (n = 310,000);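 active = plate-corrected calcium response at least 3 library SD above typical, normal starting fluorescence, not activating the receptor alone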;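 also: compound read alongside a low EC10 to EC30 dose of BAM8-22 agonist; peak minus trough fluorescence over baseline measured at the second addition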
MrgX1 antag conf – confirmation of human MrgX1 receptor antagonists; AID 602420; remaining BAM8-22 calcium response % of control (hits give low values), % at 10 µM; MrgX1-HEK293, BAM8-22 calcium flux, Fluo-4; hits give low values; actives 19% (n = 2,300); shares compounds with MrgX1 antag;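 active = remaining agonist calcium response no higher than 100% minus 3 SD of agonist-only control wells, with starting fluorescence near control levels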;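 also: agonist BAM8-22 given at a near maximal EC90 to ECmax level; peak minus minimum fluorescence divided by baseline after agonist addition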
HEK293 Ca flux – counter-screen for MrgX1 antagonists: effect in parental HEK293 cells; shares compounds with MrgX1 antag; fluorescence ratio F(max-min)/F0 at 10 µM; actives 2% (n = 4,000); Fluo-4 calcium fluorescence, FDSS;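 active = duplicate-averaged calcium fluorescence ratio at least three times the standard deviation of buffer wells, a nonspecific response in parental cells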
HEK293 Ca counter – activity in parental HEK293 cells without MrgX1. shares compounds with MrgX1 antag. parental HEK293 calcium flux, Fluo-4 fluorescence ratio; hits give high values. fluorescence ratio F(max-min)/F0 at 10 µM. actives 0.4% (n = 4,000);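 active = calcium fluorescence ratio, averaged over duplicates, at least 3 SD of the buffer-well ratio, meaning a nonspecific response in receptor-free cells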;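 also: untransfected parental HEK293 lacking MrgX1 used as counterscreen for MrgX1 allosteric activators; fluorescence change taken during the second addition on a kinetic imager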
HEK293 Ca cntr2 – counter-screen for MrgX1 activators: effect in parental HEK293 cells; shares compounds with MrgX1 antag; Fluo-4 calcium fluorescence (FDSS); hits give high values; fluorescence ratio F(max-min)/F0 at 10 µM; actives 8.7% (n = 4,000);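 active = calcium fluorescence ratio at least three times the spread of buffer wells, meaning a non-specific response in parental cells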
Active calls of the source: *; i = inactive; nt = not tested or not shown.

SMILES	MrgX1 agonist	RGS4 act	RGS4 block	MrgX1 antag	MrgX1 allo act	MrgX1 antag conf	HEK293 Ca flux	HEK293 Ca counter	HEK293 Ca cntr2
COc1ccc(Cl)cc1NS(=O)(=O)N1CCOCC1	i	i	i	-6.2*	i	i	i	i	i
O=S(=O)(NCCc1csc(-c2cccnc2)n1)c1cccs1	i	i	i	i	i	nt	nt	nt	nt
O=C(NNC(=S)NC(=O)c1ccccc1[N+](=O)[O-])c1ccccc1	i	i	i	i	i	nt	nt	nt	nt
O=C(CC1C(=O)NC2CCCCC2N1C(=O)c1ccc(F)cc1)Nc1ccccc1 (centres undefined)	i	i	i	-4.8*	i	i	i	i	i
O=C(O)CCNc1ccc(NCCC(=O)O)c2c1C(=O)c1ccccc1C2=O	i	i	i	-4.7*	i	i	i	i	i
CCCCCCCN1C2=NCCCN2c2ccccc21	i	i	i	i	i	nt	nt	nt	nt
Cc1cc(C(=O)CSc2nc3ccccc3[nH]2)c(C)n1CC1CCCO1 (centres undefined)	i	i	i	-8.1*	i	9.7%*	i	i	i
O=C(NC1CCCN(c2ccc(C(F)(F)F)cn2)C1)c1cc(Cl)ccc1F (centres undefined)	i	i	i	-6.6*	i	i	i	i	i
COc1cc(C(=O)NC2CC(C)(C)CC(C)(C)C2)ccc1OC1CCN(C(C)=O)CC1	i	i	i	i	i	nt	nt	nt	nt
O=C(OCCN1CCOCC1)c1ccc2c(c1)OCCO2	i	i	i	i	i	nt	nt	nt	nt
CC(=O)CSc1ncnc2sc3c(c12)CCC3	i	i	i	i	i	nt	nt	nt	nt
O=C(Cn1cnc2c(oc3ccccc32)c1=O)c1ccccc1	i	i	i	-8.2*	i	i	i	i	i
COc1ccc(C(=O)N(C)Cc2ccon2)cc1OC1CCN(C(C)C)CC1	i	i	i	i	i	nt	nt	nt	nt
Cc1nc2c(ncn2-c2ccccc2)c(=O)n1NC(=O)CN1CCCCC1	i	i	i	i	i	nt	nt	nt	nt
CCOC(=O)c1ccc(-n2c(CCC(=O)O)ccc2-c2cccs2)cc1	i	i	i	i	i	nt	nt	nt	nt
CCn1cc([N+](=O)[O-])c(C(=O)Nc2nc(-c3ccc(C)cc3)c(C)s2)n1	i	i	i	-10*	i	i	i	i	i
CCOC(=O)c1cnc2ccccc2c1Nc1ccc2c(c1)OCCO2	i	i	i	-5.5*	i	i	i	i	i
CN(C)c1ccnc2sc3c(=O)n(-c4ccccc4)cnc3c12	i	i	i	-4.6*	i	i	i	i	i
COCCNC(=O)C(c1ccc(F)cc1)N(C(=O)CCC(=O)Nc1ccccn1)C1CCCCC1 (centres undefined)	i	i	i	i	i	nt	nt	nt	nt
Cc1cc(C)cc(NC(=O)CCC(=O)Nc2cc(C)on2)c1	i	i	i	i	i	nt	nt	nt	nt
Cc1cccc(OCc2nc(C#N)c(N3CCCC3)o2)c1	i	i	i	i	i	nt	nt	nt	nt
